Measured values from ChEMBL document CHEMBL4715736, “Identification of anticancer agents based on the thieno[2,3-b]pyridine and 1H-pyrazole molecular scaffolds” (2016).

Experiments:
Type in all cases: functional
NCI/ADR-RES [1] = experiment: Growth inhibition of human NCI/ADR-RES cells assessed as cell growth at 1 uM incubated for 48 hrs by sulforhodamine B assay relative to control; conditions: read-out: Activity
OVCAR-4 = experiment: Growth inhibition of human OVCAR-4 cells assessed as cell growth at 100 uM incubated for 48 hrs by sulforhodamine B assay relative to control; conditions: read-out: Activity
UO-31 = experiment: Growth inhibition of human UO-31 cells assessed as cell growth at 1 uM incubated for 48 hrs by sulforhodamine B assay relative to control; conditions: read-out: Activity
SF-268 [2] = experiment: Growth inhibition of human SF-268 cells assessed as cell growth at 0.01 uM incubated for 48 hrs by sulforhodamine B assay relative to control; conditions: read-out: Activity
Hs-578T [3] = experiment: Growth inhibition of human Hs-578T cells incubated for 48 hrs by sulforhodamine B assay
In short: (§1)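 NCI60 panel at the NCI Developmental Therapeutics Program. Only compounds active in the 10 µM screen went to dose-response testing. GI50, the concentration giving 50% of maximal inhibition of proliferation, and TGI, the concentration giving total growth inhibition, were derived from the dose-response curves.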

SK-MEL-28 = experiment: Growth inhibition of human SK-MEL-28 cells incubated for 48 hrs by sulforhodamine B assay
In short: (§2)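 NCI DTP 60-line human tumour panel. Dose-response curves were run only for ligands active in the initial 10 µM screen. GI50 (concentration giving 50% of maximal inhibition of proliferation) and TGI (concentration giving total growth inhibition) were derived from these curves.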

TK-10 = experiment: Growth inhibition of human TK-10 cells assessed as cell growth at 0.01 uM incubated for 48 hrs by sulforhodamine B assay relative to control; conditions: read-out: Activity
DU-145 = experiment: Growth inhibition of human DU-145 cells assessed as cell growth at 100 uM incubated for 48 hrs by sulforhodamine B assay relative to control; conditions: read-out: Activity
In short: (§3)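 NCI Developmental Therapeutics Program NCI60 panel. Compounds that were active in the 10 µM one-dose screen went on to dose–response testing. Growth at each concentration is expressed relative to untreated control (100%). GI50 (concentration giving 50% of maximal inhibition of proliferation) and TGI (concentration giving total growth inhibition) were derived from the curves.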

PC-3 = experiment: Growth inhibition of human PC-3 cells assessed as cell growth at 0.1 uM incubated for 48 hrs by sulforhodamine B assay relative to control; conditions: read-out: Activity
NCI-H23 [4] = experiment: Growth inhibition of human NCI-H23 cells assessed as cell growth at 100 uM incubated for 48 hrs by sulforhodamine B assay relative to control; conditions: read-out: Activity
NCI-H322M = experiment: Growth inhibition of human NCI-H322M cells incubated for 48 hrs by sulforhodamine B assay; in short: as §1
SF-268 [5] = experiment: Growth inhibition of human SF-268 cells assessed as cell growth at 1 uM incubated for 48 hrs by sulforhodamine B assay relative to control; conditions: read-out: Activity
Malme-3M [6] = experiment: Growth inhibition of human Malme-3M cells assessed as cell growth at 1 uM incubated for 48 hrs by sulforhodamine B assay relative to control; conditions: read-out: Activity
Hs-578T [7] = experiment: Growth inhibition of human Hs-578T cells assessed as cell growth at 0.01 uM incubated for 48 hrs by sulforhodamine B assay relative to control; conditions: read-out: Activity
OVCAR-8 = experiment: Growth inhibition of human OVCAR-8 cells incubated for 48 hrs by sulforhodamine B assay; in short: as §2
NCI-H23 [8] = experiment: Growth inhibition of human NCI-H23 cells assessed as cell growth at 0.1 uM incubated for 48 hrs by sulforhodamine B assay relative to control; conditions: read-out: Activity
HCT-116 = experiment: Growth inhibition of human HCT-116 cells assessed as cell growth at 0.1 uM incubated for 48 hrs by sulforhodamine B assay relative to control; conditions: read-out: Activity
KM12 = experiment: Growth inhibition of human KM12 cells assessed as cell growth at 0.1 uM incubated for 48 hrs by sulforhodamine B assay relative to control; conditions: read-out: Activity
SK-OV-3 = experiment: Growth inhibition of human SK-OV-3 cells assessed as cell growth at 0.01 uM incubated for 48 hrs by sulforhodamine B assay relative to control; conditions: read-out: Activity
K562 [9] = experiment: Growth inhibition of human K562 cells assessed as cell growth at 100 uM incubated for 48 hrs by sulforhodamine B assay relative to control; conditions: read-out: Activity
HOP-62 = experiment: Growth inhibition of human HOP-62 cells incubated for 48 hrs by sulforhodamine B assay; in short: as §1
NCI-H23 [10] = experiment: Growth inhibition of human NCI-H23 cells assessed as cell growth at 1 uM incubated for 48 hrs by sulforhodamine B assay relative to control; conditions: read-out: Activity
Malme-3M [11] = experiment: Growth inhibition of human Malme-3M cells incubated for 48 hrs by sulforhodamine B assay; in short: as §1
LOX IMVI = experiment: Growth inhibition of human LOX IMVI cells assessed as cell growth at 100 uM incubated for 48 hrs by sulforhodamine B assay relative to control; conditions: read-out: Activity
SF-295 = experiment: Growth inhibition of human SF-295 cells assessed as cell growth at 0.01 uM incubated for 48 hrs by sulforhodamine B assay relative to control; conditions: read-out: Activity
SK-MEL-5 = experiment: Growth inhibition of human SK-MEL-5 cells assessed as cell growth at 0.01 uM incubated for 48 hrs by sulforhodamine B assay relative to control; conditions: read-out: Activity
NCI/ADR-RES [12] = experiment: Growth inhibition of human NCI/ADR-RES cells assessed as cell growth at 0.01 uM incubated for 48 hrs by sulforhodamine B assay relative to control; conditions: read-out: Activity
HCC 2998 = experiment: Growth inhibition of human HCC 2998 cells assessed as cell growth at 100 uM incubated for 48 hrs by sulforhodamine B assay relative to control; conditions: read-out: Activity; in short: as §3
MCF7 = experiment: Growth inhibition of human MCF7 cells assessed as cell growth at 0.01 uM incubated for 48 hrs by sulforhodamine B assay relative to control; conditions: read-out: Activity
NCI-H460 = experiment: Growth inhibition of human NCI-H460 cells incubated for 48 hrs by sulforhodamine B assay; in short: as §1
U-251 [13] = experiment: Growth inhibition of human U-251 cells assessed as cell growth at 0.01 uM incubated for 48 hrs by sulforhodamine B assay relative to control; conditions: read-out: Activity
K562 [14] = experiment: Growth inhibition of human K562 cells assessed as cell growth at 1 uM incubated for 48 hrs by sulforhodamine B assay relative to control; conditions: read-out: Activity
HOP-92 = experiment: Growth inhibition of human HOP-92 cells incubated for 48 hrs by sulforhodamine B assay; in short: as §1
U-251 [15] = experiment: Growth inhibition of human U-251 cells assessed as cell growth at 0.1 uM incubated for 48 hrs by sulforhodamine B assay relative to control; conditions: read-out: Activity
[16] = read-out: LC50 (the source's name)

Compound `CN1CCc2nc3sc(C(N)=O)c(N)c3c(-c3cccs3)c2C1` has a growth at 1 µM (NCI/ADR-RES [1]) of 91%, a growth at 100 µM (OVCAR-4) of 6% and a growth at 1 µM (UO-31) of 95%. For the same compound, the growth at 0.01 µM (SF-268 [2]) was 106%, the GI50 (Hs-578T [3]) was 3.07 µM and the TGI (Hs-578T [3]) was 21.7 µM. The CC50 (Hs-578T [3]; [16]) was > 100 µM, the GI50 (SK-MEL-28) was 2.91 µM and the LC50 (SK-MEL-28) was > 100 µM. The TGI (SK-MEL-28) was 9.59 µM, the growth at 0.01 µM (TK-10) was 101% and the growth at 100 µM (DU-145) was -1%. For the same compound, the growth at 0.1 µM (PC-3) was 110%, the growth at 100 µM (NCI-H23 [4]) was -30% and the GI50 (NCI-H322M) was 3.85 µM. For the same compound, the TGI (NCI-H322M) was 88.5 µM, the CC50 (NCI-H322M; [16]) was > 100 µM and the growth at 1 µM (SF-268 [5]) was 107%. It also gave a growth at 1 µM (Malme-3M [6]) of 131%, a growth at 0.01 µM (Hs-578T [7]) of 95% and a GI50 (OVCAR-8) of 2.7 µM. For the same compound, the TGI (OVCAR-8) was > 100 µM, the CC50 (OVCAR-8; [16]) was > 100 µM and the growth at 0.1 µM (NCI-H23 [8]) was 95%. It also gave a growth at 0.1 µM (HCT-116) of 102%, a growth at 0.1 µM (KM12) of 105% and a growth at 0.01 µM (SK-OV-3) of 93%. For the same compound, the growth at 100 µM (K562 [9]) was 2%, the GI50 (HOP-62) was 3.27 µM and the LC50 (HOP-62) was > 100 µM. The TGI (HOP-62) was > 100 µM, the growth at 1 µM (NCI-H23 [10]) was 89% and the GI50 (Malme-3M [11]) was 5.06 µM. For the same compound, the LC50 (Malme-3M [11]) was > 100 µM, the TGI (Malme-3M [11]) was 38.4 µM and the growth at 100 µM (LOX IMVI) was 2%. It also gave a growth at 0.01 µM (SF-295) of 93%, a growth at 0.01 µM (SK-MEL-5) of 96% and a growth at 0.01 µM (NCI/ADR-RES [12]) of 100%. The growth at 100 µM (HCC 2998) was -29%, the growth at 0.01 µM (MCF7) was 98% and the GI50 (NCI-H460) was 3.71 µM. The LC50 (NCI-H460) was > 100 µM, the TGI (NCI-H460) was > 100 µM and the growth at 0.01 µM (U-251 [13]) was 99%. The growth at 1 µM (K562 [14]) was 96%, the GI50 (HOP-92) was 3.16 µM and the LC50 (concentration killing 50% of the starting cells) (HOP-92) was > 100 µM. It also gave a TGI (HOP-92) of 9.16 µM and a growth at 0.1 µM (U-251 [15]) of 98%.
